Assay results taken from ChEMBL document CHEMBL1255466, “Nucleotide selectivity of antibiotic kinases” (Antimicrob Agents Chemother, 2010).

How the values were obtained:
[1] = Inhibition of macrolide 2'-phosphotransferase 1 by PK/LDH-coupled assay
[2] = Inhibition of APH(3')-3a by PK/LDH-coupled assay
How it was run: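 N-terminally His6-tagged kinase, purified on Ni-NTA. Antibiotic at saturating level, preincubated 5 min at 37°C. Started with ATP or GTP held at Km. AMPPNP or GMPPNP added as 2-fold dilutions. NADH oxidation read at 340 nm over 5 min. IC50 fitted, then converted to Ki.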

[3] = Ratio of Kcat to Km for macrolide 2'-phosphotransferase 1 by PK/LDH-coupled assay in presence of GTP
How it was run: (§1)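 His6-tagged kinase purified by Ni-NTA. […] Nucleotide (ATP or GTP) was varied to start; A340 followed 5 min. Linear initial rates were fitted by nonlinear least squares.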

[4] = Activity at macrolide 2'-phosphotransferase 1 by PK/LDH-coupled assay in presence of ATP; how it was run: as §1
[5] = Ratio of Kcat to Km for macrolide 2'-phosphotransferase 1 by PK/LDH-coupled assay in presence of ATP; how it was run: as §1
[6] = Ratio of Kcat to Km for macrolide 2'-phosphotransferase 1 by PK/LDH-coupled assay
How it was run: (§2)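 Macrolide substrate was varied in the PK/LDH-coupled system (HEPES pH 7.5, KCl, MgCl2, NADH, PEP), with fixed 0.2 mM GTP as donor. Antibiotic was preincubated with enzyme 5 min at 37°C, the reaction was started with nucleotide, and NADH oxidation was read at 340 nm for 5 min. Initial rates were fitted to Michaelis-Menten, or to a substrate-inhibition equation where it applied.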

[7] = Activity at macrolide 2'-phosphotransferase 1 by PK/LDH-coupled assay; how it was run: as §2
[8] = Activity at macrolide 2'-phosphotransferase 1 by PK/LDH-coupled assay in presence of GTP; how it was run: as §1
[9] = Activity at APH(3')-3a by PK/LDH-coupled assay in presence of ATP; how it was run: as §1
[10] = Ratio of Kcat to Km for APH(3')-3a by PK/LDH-coupled assay in presence of ATP; how it was run: as §1

Compound | kcat/Km [6] | Km [7] [µM] | kcat [7] [s⁻¹] | further results
Nc1ncnc2c1ncn2[C@@H]1O[C@H](COP(=O)(O)OP(=O)(O)NP(=O)(O)O)[C@@H](O)[C@H]1O |  |  |  | Ki [1]: Not Active; Ki ([2]; read-out: Ki): 14.2 µM
CC[C@H]1OC(=O)[C@H](C)[C@@H](O[C@H]2C[C@@](C)(OC)[C@@H](O)[C@H](C)O2)[C@H](C)[C@@H](O[C@@H]2O[C@H](C)C[C@H](N(C)C)[C@H]2O)[C@](C)(OC)C[C@@H](C)C(=O)[C@H](C)[C@@H](O)[C@]1(C)O | 6.77 ×10³ /s/M | 45.9 | 0.311 | 
CC[C@H]1OC(=O)[C@H](C)C(=O)[C@H](C)[C@@H](O[C@@H]2O[C@H](C)C[C@H](N(C)C)[C@H]2O)[C@](C)(OC)C[C@@H](C)C(=O)[C@H](C)[C@H]2N(CCCCn3cnc(-c4cccnc4)c3)C(=O)O[C@]12C | 2.07 ×10⁴ /s/M | 7.4 | 0.152 | Ki [1]: 622 µM
Nc1nc2c(ncn2[C@@H]2O[C@H](COP(=O)(O)OP(=O)(O)NP(=O)(O)O)[C@@H](O)[C@H]2O)c(=O)[nH]1 [PHOSPHOAMINOPHOSPHONIC ACID GUANYLATE ESTER] |  |  |  | Ki [2]: Not Active
SPIRAMYCIN | 4.19 ×10² /s/M | 478 | 0.2 | 
NC[C@@H]1O[C@H](O[C@H]2[C@@H](O)[C@H](O[C@@H]3[C@@H](O)[C@H](N)C[C@H](N)[C@H]3O[C@H]3O[C@H](CN)[C@@H](O)[C@H](O)[C@H]3N)O[C@@H]2CO)[C@H](N)[C@@H](O)[C@@H]1O |  |  |  | Km [9]: 10.6 µM; kcat [9]: 1.59 s⁻¹; kcat/Km [10]: 1.5 ×10⁵ /s/M

Second part, led by results:

kcat/Km [6] | Km [7] [µM] | kcat [7] [s⁻¹] | Compound | further results
7.52 ×10³ /s/M | 37.2 | 0.279 | CC[C@H]1OC(=O)[C@H](C)[C@@H](O[C@H]2C[C@@](C)(OC)[C@@H](O)[C@H](C)O2)[C@H](C)[C@@H](O[C@@H]2O[C@H](C)C[C@H](N(C)C)[C@H]2O)[C@](C)(O)C[C@@H](C)C(=O)[C@H](C)[C@@H](O)[C@]1(C)O | kcat/Km [3]: 1.07 ×10⁴ /s/M; Km [4]: 1890 µM; kcat [4]: 0.022 s⁻¹; kcat/Km [5]: 1.16 ×10¹ /s/M; Km [8]: 59.2 µM; kcat [8]: 0.634 s⁻¹
1.05 ×10⁴ /s/M | 27.7 | 0.292 | CC[C@H]1OC(=O)[C@H](C)[C@@H](O[C@H]2C[C@@](C)(OC)[C@@H](O)[C@H](C)O2)[C@H](C)[C@@H](O[C@@H]2O[C@H](C)C[C@H](N(C)C)[C@H]2O)[C@](C)(O)C[C@@H](C)CN(C)[C@H](C)[C@@H](O)[C@]1(C)O | 
1.33 ×10³ /s/M | 131 | 0.174 | CC[C@H]1OC(=O)C[C@@H](O)[C@H](C)[C@@H](O[C@@H]2O[C@H](C)[C@@H](O[C@H]3C[C@@](C)(O)[C@@H](O)[C@H](C)O3)[C@H](N(C)C)[C@H]2O)[C@@H](CC=O)C[C@@H](C)C(=O)/C=C/C(C)=C/[C@@H]1CO[C@@H]1O[C@H](C)[C@@H](O)[C@@H](OC)[C@H]1OC | 
